In the library only some 3.6% were active in any assay of this set; here they are far more common.
Beta cell apopt: inhibitors of cytokine-induced beta cell apoptosis, primary screen, luminescence; INS-1E cytokine-induced death, ATP luminescence, 48 h; percent of positive-control rescue, neutral wells zero; 300,000 compounds, 0.8% hits; protection from apoptosis, % (test concentration not listed);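 active = Every replicate reaches about 75%, or at least half do and their mean reaches it too, limit read from the data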;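 note: higher means more ATP so stronger rescue from cytokine killing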
HIF act: HIF pathway transcriptional activators, primary screen, cell-based, U2OS HRE-luciferase, luminescence. U2OS HRE-luciferase reporter; normalized: DMSO 0%, desferrioxamine 100%. 300,000 compounds, 0.32% hits. activation, % at 7.5 µM (by protocol);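 active = mean activation of at least 10% of the iron chelator positive control signal, with at least half of replicates also reaching 10%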
CSC inhib: cancer stem cell viability inhibitors, primary screen, luminescence. AID 2717, 2010. inhibition, % at 7.5 µM. cancer stem cell-like cells viability. 300,000 compounds, 1.1% hits; in the data active = inhibition above about 75%; tested in HMLE shEcad cells
PfHsp90 set2: growth inhibition of PfHsp90-expressing yeast, primary screen, antimalarial PfHsp90 inhibitor project, S. cerevisiae, BacTiter-Glo luminescence, single point, set 2; AID 504621, 2011; 310,000 compounds, 0.32% hits; BacTiter-Glo ATP, 48 h; yeast lacking PDR1 and PDR3 efflux regulators; inhibition, % at 9.4 µM;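 active = every replicate shows inhibition above about 80%, whatever the replicate mean, limit read from the data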
T cruzi inh: inhibitors of intracellular T. cruzi growth, primary screen, luminescence, NIH3T3 host cells; T. cruzi beta-gal in NIH3T3, 90 h; inhibition, % (no concentration beside the values); 300,000 compounds, 1.4% hits;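 active = mean inhibition across valid replicates above about 55%, limit read from the data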;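 note: signal also drops with host cell toxicity which is not excluded here; higher percent means less beta-gal luminescence so fewer parasites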
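compound dosing = single 50 nL compound addition per well in DMSO | material = NIH/3T3 host cells with β-galactosidase reporter T. cruzi | input = 5,000 host fibroblasts per well | timing = ≥90 h infection period, 3 h prior cell attachment | read-out basis = percent inhibition of parasite-derived β-gal signal | detection = GalScreen β-gal luminescence, detergent lysis, 60 min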
SKKanGAS inh: S. pyogenes SKKanGAS growth inhibitors in kanamycin, primary screen, streptokinase expression inhibitor project, SKKanGAS strain, BacTiter-Glo luminescence | 300,000 compounds, 1.3% hits | 6 h | inhibition, % at 7.5 µM | AID 1662, 2009;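 active = mean replicate score, as percent of positive control median, at least 50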;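 note: strain carries kanamycin resistance gene driven by streptokinase promoter and grows in 40 µg/ml kanamycin; loss of luminescence reflects streptokinase promoter inhibition or plain growth inhibition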
Large screens that a line does not name were inactive.

C(=N\Nc1nncc2ccccc12)/c1ccccn1	Beta cell apopt 97.9
OCCCCC#Cc1c(-c2ccsc2)sc2ccccc12	CSC inhib 98.7, SKKanGAS inh 64.8
Nc1ccc2c(c1)C(=O)c1ccccc1C2=O	none (no result: PfHsp90 set2)
Oc1ccc(-c2nccc(-c3ccc(Cl)cc3Cl)n2)cc1	T cruzi inh 79.0
C=C[C@@H]1c2cc(C)ccc2N(S(=O)(=O)c2ccc(C)cc2)[C@H](c2ccc(OC(C)=O)cc2)C1(C#N)C#N	CSC inhib 113.3 (no result: HIF act, T cruzi inh, SKKanGAS inh)
Cc1ccc2nc(C)cc(Nc3ccc([N+](=O)[O-])cc3)c2c1	none (no result: Beta cell apopt)
Nc1nc(SCC(=O)Nc2ccc(C(F)(F)F)cc2)[nH]c(=O)c1NC(=O)c1ccc(F)c(F)c1	none
COc1ccc(OC)c(-c2cc(-c3cccnc3)nc(N)c2C#N)c1	CSC inhib 76.3
C[C@H]1CN([C@@H](C)CO)C(=O)c2cccc(NC(=O)Nc3ccc(C(F)(F)F)cc3)c2O[C@@H]1CN(C)C(=O)Nc1ccc(F)cc1	none (no result: HIF act, T cruzi inh, SKKanGAS inh)
O=C(Nn1c(-c2ccncc2)nc2ccccc2c1=O)c1ccc(Br)cc1	T cruzi inh 67 (no result: Beta cell apopt)
NS(=O)(=O)c1ccc(N/N=C2/CCCCC2C2CCCCC2)c([N+](=O)[O-])c1 (stereo not drawn)	Beta cell apopt 76, CSC inhib active, SKKanGAS inh 77
CC1=CC(=C(C#N)c2nc3ccccc3s2)C=C(C)N1Cc1ccco1	T cruzi inh 64.4
C=CCn1c(O)c(N=NC(=S)Nc2ccccc2F)c2cc(S(=O)(=O)N3CCOCC3)ccc21	T cruzi inh 58
O=C(Nc1ccc(N2CCCC2)cc1)c1ccc([N+](=O)[O-])cc1Cl	none
N#CCSc1ccccc1NC(=O)CN1C(=O)C(=O)N(Cc2ccccc2)C1=O	none (no result: HIF act, T cruzi inh, SKKanGAS inh)
CCC(C)(C)c1ccc(OCCCC[n+]2cccc(C)c2C)c(C(C)(C)CC)c1	Beta cell apopt 117.0, CSC inhib 135.1, PfHsp90 set2 109.6
Cc1ccc(NS(=O)(=O)c2cc(C(=O)Nc3cccc([N+](=O)[O-])c3)ccc2C)cc1	none
Cc1cc(C)c2sc(NC(=O)c3ccc([N+](=O)[O-])o3)nc2c1	CSC inhib 92, T cruzi inh 59
Cc1[nH]c(-c2ccc(F)cc2)cc1C(=O)N1CCN(c2ccc(Cl)cc2)CC1	SKKanGAS inh 53.6
FC(F)(F)c1cnc(COc2cc(Cl)cc(Cl)c2)c(Cl)c1	none
Cc1ccc(/C=N/Nc2cn[nH]c(=O)n2)o1	none
CCOc1cc(CN2CCCC(CNC(=O)c3ccc(F)cc3)C2)ccc1OC (stereo not drawn)	T cruzi inh 60.6
COc1ccc2ccccc2c1/C=N\NC(=O)c1cccnc1	none (no result: Beta cell apopt, PfHsp90 set2)
Cc1ccc(NS(=O)(=O)c2ccc(Cl)c(C(=O)Nc3ccccc3-c3nc4ccccc4[nH]3)c2)cc1C	CSC inhib active, T cruzi inh 68, SKKanGAS inh inconclusive
O=P(Cc1cc(Br)cc(Br)c1OCCO)(c1ccccc1)c1ccccc1	none
Cc1ccc(CCNc2ncnc(Cl)c2N)cc1	none (no result: Beta cell apopt, HIF act, CSC inhib, T cruzi inh, SKKanGAS inh)
CC1CCN(C(=O)CCCl)c2ccccc21 (stereo not drawn)	none (no result: Beta cell apopt, HIF act, CSC inhib, T cruzi inh, SKKanGAS inh)
CCN(CC)c1ccc(C(=C2C=CC(=[N+](CC)CC)C=C2)c2ccc(N(CC)CC)cc2)cc1	PfHsp90 set2 136 (no result: Beta cell apopt, HIF act, CSC inhib, T cruzi inh, SKKanGAS inh)
CCC(NC(=O)c1cccc(Cn2cc([N+](=O)[O-])cn2)c1)c1ccc(C(C)C)cc1 (stereo not drawn)	none
CN(Cc1nc(-c2ccc(Cl)cc2)no1)C(=O)CCN1C(=O)[C@H]2CC=CC[C@H]2C1=O	none
CCC(=O)N1c2ccc(S(=O)(=O)N3CCN(c4ccc([N+](=O)[O-])cc4)CC3)cc2CC1C (stereo not drawn)	Beta cell apopt 92
Cc1ccc(SC(=O)c2c([N+](=O)[O-])c(C)nn2C)cc1	none
COc1ccc(NC2=NC(=S)N(c3ccccc3C)C23CCCCC3)cc1	none
O=C(C[C@@H]1C/C=C\C[C@@H](Cc2ccc(F)cc2)C(=O)OC[C@H]2CCCN2C1=O)NCCO	none (no result: HIF act, T cruzi inh, SKKanGAS inh)
O=c1[nH]c(CN2CCN(c3ccccn3)CC2)nc2c(Br)cc(Br)cc12	CSC inhib 81
Cc1cc(C)cc(NC(=O)c2ccc([N+](=O)[O-])o2)c1	none (no result: Beta cell apopt, CSC inhib)
O=C(Nc1ccccc1)C12CC3CC(C1)CC(n1cnc([N+](=O)[O-])n1)(C3)C2	T cruzi inh 55.2
Cc1c(CCC(=O)O)c(=O)oc2c(C)c3occ(-c4ccc(Cl)cc4)c3cc12	SKKanGAS inh 58
Cc1cc(C)c(S(=O)(=O)/N=C2\C=C(Nc3ccc(C(=O)O)cc3)C(=O)c3ccccc32)c(C)c1	Beta cell apopt 113, SKKanGAS inh 112 (no result: CSC inhib)
CCN(CC)CCCNC(=O)c1cc(-c2ccccc2)c(N2CCCCC2)s1	CSC inhib 83.2
O=C(NCCc1ccc(Cl)cc1)C(=O)c1c[nH]c2ccccc12	none
COc1ccc(-c2cc(C(=O)N3CCN(c4ccccc4O)CC3)c3ccccc3n2)cc1	none (no result: HIF act, T cruzi inh, SKKanGAS inh)
CC(NC(=O)/C(C#N)=C/c1ccco1)c1ccccc1 (stereo not drawn)	none
NC(=O)C1CCCN(Cc2c(C(=O)N3CCc4ccccc4C3)nc3ccc(Cl)cn23)C1 (stereo not drawn)	HIF act 11
CCCn1c(=O)c(C(=O)Nc2cccc(C)n2)c(O)c2ccccc21	none (no result: Beta cell apopt)
CC1CCN(CCCNC(=O)c2ccc3c(=O)n(Cc4ccc(Cl)cc4)c(=S)[nH]c3c2)CC1	CSC inhib 88
CC(=O)NC(c1ccco1)c1ccc2cccnc2c1O (stereo not drawn)	Beta cell apopt 90.2
O=C(C1=C(c2ccccc2)C(=O)c2ccccc2C1=O)c1ccccc1	none (no result: Beta cell apopt, CSC inhib)
Cc1c(CCC(=O)O)c(=O)oc2cc3occ(-c4ccc(Cl)cc4)c3cc12	SKKanGAS inh 63
Cc1cc(C)cc(Oc2ncnc3c2ncn3Cc2c(Cl)cccc2Cl)c1	T cruzi inh 60 (no result: Beta cell apopt, CSC inhib)
CCOc1ccc(Nc2c3ccccc3nc3ccccc23)cc1	Beta cell apopt 79
O=C(N/N=C/c1cc2c3c(c1O)CCCN3CCC2)c1ccccc1O	HIF act 55.2, PfHsp90 set2 106.9, T cruzi inh 58.8, SKKanGAS inh 55.2 (no result: Beta cell apopt, CSC inhib)
CC(C)(C)c1ccc(C(=O)CCC(=O)OCC(=O)NCCc2ccc(S(N)(=O)=O)cc2)cc1	none (no result: HIF act, CSC inhib, PfHsp90 set2, T cruzi inh, SKKanGAS inh)
CCc1ccc(-c2nc(SCC(=O)N(C)C3CCS(=O)(=O)C3)n[nH]2)cc1 (stereo not drawn)	none

High-throughput results as filed in PubChem.
